In ChEMBL document CHEMBL3865799, “Synthesis of a series of novel dihydroartemisinin monomers and dimers containing chalcone as a linker and their anticancer activity” (Eur J Med Chem, 2016):

Assays:
[1] = Cytotoxicity against human MIAPaCa2 cells assessed as cell growth inhibition at 1 uM after 48 hrs by MTT assay; type: functional; conditions: MIA PaCa-2, 48 h, read-out: GI
Summary of the method: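 Adherent lines at 70–75% confluence, grown at 37 °C in 5% CO2 with 10% FCS. Exposed 48 h to compound in DMSO (vehicle <0.2% v/v). MTT dye added 3 h before termination; formazan dissolved in DMSO, OD 570 nm with 620 nm reference. Growth inhibition expressed as % of untreated; IC50 taken from the dose series.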

[2] = Cell cycle arrest in human HL60 cells assessed as accumulation at subG0 phase at 1 uM after 24 hrs by propidium iodide-DNA fluorescence based FACS analysis (reference value: 5 %); type: functional; conditions: HL-60
Summary of the method: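 HL-60 cells seeded at 0.5 × 10^6 cells/ml, exposed 24 h to compound (DMSO vehicle, <0.2% v/v). Pelleted at 400×g, PBS-washed, fixed in 70% ethanol at 4 °C overnight. RNase A treatment at 37 °C for 1.30 h, then propidium iodide staining for 20 min. Flow cytometry on 10,000 events, FL2-A vs FL2-W; subG0 (apoptotic) and phase populations gated.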

| Structure (SMILES) | inhibition of growth at 1 µM [1] [%] | Activity [2] [%] |
| --- | --- | --- |
| C[C@H]1[C@@H](OCCOc2cccc(C(=O)/C=C/c3ccc(O)cc3)c2)O[C@@H]2O[C@@]3(C)CC[C@H]4[C@H](C)CC[C@@H]1[C@@]24OO3 | 13 | 65 |
| C[C@H]1[C@@H](OCCOc2ccc(/C=C/C(=O)c3ccc(O)cc3)cc2)O[C@@H]2O[C@@]3(C)CC[C@H]4[C@H](C)CC[C@@H]1[C@@]24OO3 | 9.1 | – |
